Consider three compounds from ChEMBL document CHEMBL1158813, “Diastereomeric quinolinone alkaloids from the marine-derived fungus Penicillium janczewskii” (2005).

What all share (format): functional
Details in all cases: read-out: Activity

Assay [1] concerns MDA-MB-231. Put plainly: Cytotoxicity against human MDA-MB-231 cells assessed as cell viability at 10 ug/mL by SRB assay. A digest of the protocol: (§1)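 SRB assay. Cells were plated at 5000–10 000 cells/well, depending on doubling time, and grown 24 h before compound addition. Compounds were dissolved in MeOH or DMSO and tested at 1 µg per 100 µL well (10 µg/mL) in complete medium for 48 h. Cells were fixed with cold TCA for 30 min on ice, at 10% final for adherent cells and 16% for suspension cells. Plates were stained with 0.4% SRB in 1% acetic acid for 10 min at room temperature, dye was solubilized in 10 mM Tris/KOH pH 10.5, and A550 was read.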
In general terms: Sulforhodamine B stains cellular protein and so reports cell mass.

In assay [2] the test system is DU-145. As to the kind of experiment: Cytotoxicity against human DU145 cells assessed as cell viability at 10 ug/mL by SRB assay. The method in brief: as §1
Assay [3] concerns SK-OV-3. Put plainly: Cytotoxicity against human SKOV3 cells assessed as cell viability at 10 ug/mL by SRB assay. A digest of the protocol:
as §1

Assay [4] concerns HT-29. Put plainly: Cytotoxicity against human HT-29 cells assessed as cell viability at 10 ug/mL by SRB assay. The method in brief:
as §1

Assay [5] concerns A549. As to the kind of experiment: Cytotoxicity against human A549 cells assessed as cell viability at 10 ug/mL by SRB assay. A digest of the protocol: as §1
Assay [6] deals with CAKI-1. As to the kind of experiment: Cytotoxicity against human Caki1 cells assessed as cell viability at 10 ug/mL by SRB assay. A digest of the protocol:
as §1

For assay [7], the system named is SK-MEL-2. As to the kind of experiment: Cytotoxicity against human SK-MEL-2 cells assessed as cell viability at 10 ug/mL by SRB assay. A digest of the protocol:
as §1

The subject of assay [8] is K562. Put plainly: Cytotoxicity against human K562 cells assessed as cell viability at 10 ug/mL by SRB assay. A digest of the protocol: as §1

Take `COc1ccc([C@@]2(O)c3c(ccc(CC=C(C)C)c3O)NC(=O)[C@@H]2OC)cc1` [PENIPREQUINOLONE]: the viability at 10 µg/mL stood at 8.4% in assay [1], 30.8% in assay [2], 20.2% in assay [3] and 4% in assay [4].

On to `COc1ccc([C@@]2(O)c3ccccc3NC(=O)[C@@H]2O)cc1`, for which the viability at 10 µg/mL in assay [1] came out at 31.8%; in assay [2], 48.4%; in assay [3], 8.1%; in assay [4], 32.8%; in assay [5] it was 56.8%; in assay [6], 65.1%. In addition, the viability at 10 µg/mL in assay [7] came out at 39%; in assay [8], 36.6%.

Turning to `COc1ccc([C@@]2(O)c3ccccc3NC(=O)[C@H]2O)cc1`, the viability at 10 µg/mL turned out to be 52.9% in assay [1]; 50.6% in assay [2]; 44.6% in assay [3]; 58.8% in assay [4]; 56.3% in assay [5]; 80.3% in assay [6]. Moreover, the viability at 10 µg/mL in assay [7] came to 55.2%; in assay [8], 52.4%.
